“And” between values parts separate entries of the source, which are not always exact repeats. Equal entries are not always repeated.
Tested on: HEK-293T
Experiment: Multiplex assay against HEK293T
Format: toxicity, cell-based
Settings: human, number of replicates 2
Summary of the method: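 Imaging took place on a CQ1 microscope at 37°C and 5% CO2 once compound had been added to live cells stained at seeding with Hoechst33342, BioTracker Green Microtubule Cytoskeleton Dye, MitoTracker Red and Annexin V Alexa Fluor 680. CellPathfinder machine-learning gating classed cells as Hoechst high-intensity objects or normal cells, classed normal cells as having healthy, pyknosed or fragmented nuclei, and classed pyknosed cells as mitotic or apoptotic. Tubulin, mitochondrial-mass and membrane-permeability phenotypes are per cents of the healthy-nucleus cells.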

[1] = 12 h, 1 µM, compound concentration 1 uM
[2] = 12 h, 10 µM, compound concentration 10 uM
[3] = 24 h, 1 µM, compound concentration 1 uM
[4] = 24 h, 10 µM, compound concentration 10 uM
[5] = 48 h, 1 µM, compound concentration 1 uM
[6] = 48 h, 10 µM, compound concentration 10 uM

SMILES: CC(C)(C)c1cnc(CSc2cnc(NC(=O)C3CCNCC3)s2)o1 [BMS-387032]
- Population Apoptotic (%) [1]: 64% and 60%
- Population Fragmented Nuclei (%) [1]: 3%
- Population Healthy Nuclei (%) [1]: 69% and 77%
- Population Hoechst High Intensity Objects (%) [1]: 17% and 10%
- Population Membrane Permeable-Phenotype (%) [1]: 6% and 0%
- Population Mitochondria Different-Phenotype (%) [1]: 54%
- Population Mitotic Cells (%) [1]: 35% and 40%
- Population Normal (%) [1]: 82% and 89%
- Population Pyknosed Nuclei (%) [1]: 26% and 18%
- Population Tubulin-Different-Phenotype (%) [1]: 75% and 77%
- Population Apoptotic (%) [2]: 87% and 73%
- Population Fragmented Nuclei (%) [2]: 6% and 3%
- Population Healthy Nuclei (%) [2]: 77% and 90%
- Population Hoechst High Intensity Objects (%) [2]: 18% and 15%
- Population Membrane Permeable-Phenotype (%) [2]: 3% and 1%
- Population Mitochondria Different-Phenotype (%) [2]: 66% and 67%
- Population Mitotic Cells (%) [2]: 12% and 26%
- Population Normal (%) [2]: 81% and 84%
- Population Tubulin-Different-Phenotype (%) [2]: 84% and 85%
- Population Apoptotic (%) [3]: 73% and 69%
- Population Fragmented Nuclei (%) [3]: 6% and 5%
- Population Healthy Nuclei (%) [3]: 70% and 72%
- Population Hoechst High Intensity Objects (%) [3]: 22% and 14%
- Population Membrane Permeable-Phenotype (%) [3]: 3% and 0%
- Population Mitochondria Different-Phenotype (%) [3]: 58% and 61%
- Population Mitotic Cells (%) [3]: 26% and 30%
- Population Normal (%) [3]: 77% and 85%
- Population Pyknosed Nuclei (%) [3]: 23% and 21%
- Population Tubulin-Different-Phenotype (%) [3]: 69% and 71%
- Population Apoptotic (%) [4]: 87% and 75%
- Population Fragmented Nuclei (%) [4]: 9% and 5%
- Population Healthy Nuclei (%) [4]: 73% and 85%
- Population Hoechst High Intensity Objects (%) [4]: 19% and 17%
- Population Membrane Permeable-Phenotype (%) [4]: 0%
- Population Mitochondria Different-Phenotype (%) [4]: 80% and 78%
- Population Mitotic Cells (%) [4]: 12% and 25%
- Population Normal (%) [4]: 80% and 82%
- Population Pyknosed Nuclei (%) [4]: 16% and 9%
- Population Tubulin-Different-Phenotype (%) [4]: 84% and 89%
- Population Apoptotic (%) [5]: 77% and 81%
- Population Fragmented Nuclei (%) [5]: 7% and 4%
- Population Healthy Nuclei (%) [5]: 71% and 77%
- Population Hoechst High Intensity Objects (%) [5]: 21% and 16%
- Population Membrane Permeable-Phenotype (%) [5]: 1% and 0%
- Population Mitochondria Different-Phenotype (%) [5]: 62% and 68%
- Population Mitotic Cells (%) [5]: 22% and 18%
- Population Normal (%) [5]: 78% and 83%
- Population Pyknosed Nuclei (%) [5]: 21% and 18%
- Population Tubulin-Different-Phenotype (%) [5]: 64% and 65%
- Population Apoptotic (%) [6]: 92% and 93%
- Population Fragmented Nuclei (%) [6]: 9% and 5%
- Population Healthy Nuclei (%) [6]: 71% and 86%
- Population Hoechst High Intensity Objects (%) [6]: 23% and 19%
- Population Membrane Permeable-Phenotype (%) [6]: 2%
- Population Mitochondria Different-Phenotype (%) [6]: 83% and 86%
- Population Mitotic Cells (%) [6]: 7% and 6%
- Population Normal (%) [6]: 76% and 80%
- Population Pyknosed Nuclei (%) [6]: 18% and 8%
- Population Tubulin-Different-Phenotype (%) [6]: 85% and 89%

SMILES: COc1ccccc1-c1cc(Nc2cccc(CS(N)(=O)=O)c2)ncn1
- Population Apoptotic (%) [1]: 35% and 36%
- Population Fragmented Nuclei (%) [1]: 4% and 2%
- Population Healthy Nuclei (%) [1]: 85%
- Population Hoechst High Intensity Objects (%) [1]: 6% and 7%
- Population Membrane Permeable-Phenotype (%) [1]: 3% and 5%
- Population Mitochondria Different-Phenotype (%) [1]: 15% and 14%
- Population Mitotic Cells (%) [1]: 64%
- Population Normal (%) [1]: 93% and 92%
- Population Pyknosed Nuclei (%) [1]: 10% and 12%
- Population Tubulin-Different-Phenotype (%) [1]: 56% and 48%
- Total Cell Count [1]: 807 and 675
- Population Apoptotic (%) [2]: 32% and 34%
- Population Fragmented Nuclei (%) [2]: 4% and 5%
- Population Healthy Nuclei (%) [2]: 87% and 84%
- Population Hoechst High Intensity Objects (%) [2]: 7%
- Population Membrane Permeable-Phenotype (%) [2]: 3%
- Population Mitochondria Different-Phenotype (%) [2]: 26% and 28%
- Population Mitotic Cells (%) [2]: 67% and 65%
- Population Normal (%) [2]: 92%
- Population Pyknosed Nuclei (%) [2]: 8% and 10%
- Population Tubulin-Different-Phenotype (%) [2]: 61% and 74%
- Total Cell Count [2]: 665 and 582
- Population Apoptotic (%) [3]: 35% and 34%
- Population Fragmented Nuclei (%) [3]: 5% and 4%
- Population Healthy Nuclei (%) [3]: 86% and 88%
- Population Hoechst High Intensity Objects (%) [3]: 6% and 8%
- Population Membrane Permeable-Phenotype (%) [3]: 3% and 2%
- Population Mitochondria Different-Phenotype (%) [3]: 4% and 5%
- Population Mitotic Cells (%) [3]: 64% and 65%
- Population Normal (%) [3]: 93% and 91%
- Population Pyknosed Nuclei (%) [3]: 7%
- Population Tubulin-Different-Phenotype (%) [3]: 36%
- Total Cell Count [3]: 1151 and 990
- Population Apoptotic (%) [4]: 47% and 40%
- Population Fragmented Nuclei (%) [4]: 2% and 1%
- Population Healthy Nuclei (%) [4]: 90%
- Population Hoechst High Intensity Objects (%) [4]: 4% and 5%
- Population Membrane Permeable-Phenotype (%) [4]: 5% and 6%
- Population Mitochondria Different-Phenotype (%) [4]: 20% and 19%
- Population Mitotic Cells (%) [4]: 52% and 60%
- Population Normal (%) [4]: 95% and 94%
- Population Pyknosed Nuclei (%) [4]: 6% and 7%
- Population Tubulin-Different-Phenotype (%) [4]: 69% and 75%
- Total Cell Count [4]: 861 and 783
- Population Apoptotic (%) [5]: 11% and 13%
- Population Fragmented Nuclei (%) [5]: 11% and 8%
- Population Healthy Nuclei (%) [5]: 85% and 88%
- Population Hoechst High Intensity Objects (%) [5]: 8% and 9%
- Population Membrane Permeable-Phenotype (%) [5]: 5% and 3%
- Population Mitochondria Different-Phenotype (%) [5]: 0%
- Population Mitotic Cells (%) [5]: 88% and 86%
- Population Normal (%) [5]: 91% and 90%
- Population Pyknosed Nuclei (%) [5]: 3%
- Population Tubulin-Different-Phenotype (%) [5]: 15% and 16%
- Total Cell Count [5]: 2772 and 2160
- Population Apoptotic (%) [6]: 34% and 35%
- Population Fragmented Nuclei (%) [6]: 8% and 5%
- Population Healthy Nuclei (%) [6]: 86% and 90%
- Population Hoechst High Intensity Objects (%) [6]: 6%
- Population Membrane Permeable-Phenotype (%) [6]: 3%
- Population Mitochondria Different-Phenotype (%) [6]: 7% and 8%
- Population Mitotic Cells (%) [6]: 65% and 64%
- Population Normal (%) [6]: 93%
- Population Pyknosed Nuclei (%) [6]: 4% and 3%
- Population Tubulin-Different-Phenotype (%) [6]: 51% and 50%
- Total Cell Count [6]: 1254 and 1055
